Activity calls are given as the source filed them. The calls are words filed in the database; no cut-off is given here.
How the values were obtained:
[1] = Half life in dog at 2.5 mg/kg, po or 2 mg/kg, iv; details: in vivo
[2] = molecular target: Prostaglandin G/H synthase 1 (Homo sapiens, UniProt P23219); experiment: Inhibition of COX-1
[3] = molecular target: Peroxisome proliferator-activated receptor gamma (Homo sapiens, UniProt P37231); experiment: Inhibition of PPAR gamma
Mus musculus [4] = experiment: Antiinflammatory activity against cigarette smoke-induced lung inflammation in BALB/c mouse assessed as reduction in bronchoalveolar lavage fluid macrophages at 50 mg/kg, po for 2 days; type: functional, organism-based; parameters: dose 50 mg/kg
In short: (§1)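 Mice exposed to cigarette smoke. Oral dosing at 10 or 50 mg/kg, or 0.5% methylcellulose vehicle, on days −1 through 2. On day 3, euthanized by isoflurane inhalation, then bronchoalveolar lavage with differential counts of neutrophils, lymphocytes and macrophages.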

Mus musculus [5] = experiment: Antiinflammatory activity against cigarette smoke-induced lung inflammation in BALB/c mouse assessed as reduction in bronchoalveolar lavage fluid neutrophils at 50 mg/kg, po for 2 days; type: functional, organism-based; parameters: dose 50 mg/kg
In short: as §1

Cytochrome P450 2D6 = Cytochrome P450 2D6 (Homo sapiens, UniProt P10635); experiment: Inhibition of human CYP2D6; type: ADME
Mus musculus [6] = experiment: Antiallergic activity in BALB/c mouse assessed as reduction in ovalbumin-induced increase in nasal sneezes at 10 mg/kg, po administered 21 to 25 days after ovalbumin challenge followed by intranasal ovalbumin challenge measured for 8 mins of post dose; type: functional, organism-based; parameters: dose 10 mg/kg
Cytochrome P450 3A4 = Cytochrome P450 3A4 (Homo sapiens, UniProt P08684); experiment: Inhibition of human CYP3A4; type: ADME
Cytochrome P450 2C9 = Cytochrome P450 2C9 (Homo sapiens, UniProt P11712); experiment: Inhibition of human CYP2C9; type: ADME
Mus musculus [7] = experiment: Antiinflammatory activity against cigarette smoke-induced lung inflammation in BALB/c mouse assessed as reduction in bronchoalveolar lavage fluid macrophages at 10 mg/kg, po for 2 days; type: functional, organism-based; parameters: dose 10 mg/kg
In short: as §1

hERG (KCNH2) = hERG (KCNH2) (Homo sapiens, UniProt Q12809); experiment: Inhibition of human ERG at 10 uM by patch-clamp analysis
Thromboxane A2 receptor = molecular target: T1, Thromboxane A2 receptor (Homo sapiens, UniProt P21731); experiment: Displacement of [3H]SQ-29548 from TP receptor in human platelet membrane; type: cell membranes
T1 sequence (P21731 whole entry): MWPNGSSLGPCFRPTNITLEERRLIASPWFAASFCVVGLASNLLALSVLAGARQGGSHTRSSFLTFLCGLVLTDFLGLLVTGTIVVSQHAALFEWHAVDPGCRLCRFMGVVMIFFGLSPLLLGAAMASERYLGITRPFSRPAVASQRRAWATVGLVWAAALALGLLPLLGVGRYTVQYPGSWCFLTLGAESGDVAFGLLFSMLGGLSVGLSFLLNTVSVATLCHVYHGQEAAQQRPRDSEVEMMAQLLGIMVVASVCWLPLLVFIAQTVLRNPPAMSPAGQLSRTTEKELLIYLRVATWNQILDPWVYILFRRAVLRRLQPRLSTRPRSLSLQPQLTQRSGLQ
In short: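 Human TP binding using human platelet membranes and ³H-SQ-29548.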

Prostacyclin receptor = Prostacyclin receptor (Homo sapiens, UniProt P43119); experiment: Displacement of [3H]iloprost from IP receptor in human 293 cell membrane; type: cell membranes
In short: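 Human IP binding using hIP/293 membranes and ³H-iloprost.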

Cytochrome P450 2C19 = Cytochrome P450 2C19 (Homo sapiens, UniProt P33261); experiment: Inhibition of human CYP2C19; type: ADME
[8] = Clearance in dog at 2.5 mg/kg, po or 2 mg/kg, iv; details: in vivo
[9] = molecular target: Peroxisome proliferator-activated receptor delta (Homo sapiens, UniProt Q03181); experiment: Inhibition of PPAR beta
Canis familiaris = experiment: AUC in dog at 2.5 mg/kg, po or 2 mg/kg, iv; details: in vivo
Mus musculus [10] = experiment: Antiallergic activity in BALB/c mouse assessed as reduction in ovalbumin-induced increase in nasal rubs at 10 mg/kg, po administered 21 to 25 days after ovalbumin challenge followed by intranasal ovalbumin challenge measured for 8 mins of post dose; type: functional, organism-based; parameters: dose 10 mg/kg
[11] = molecular target: T2, Prostaglandin D2 receptor 2 (Homo sapiens, UniProt Q9Y5Y4); experiment: Displacement of [3H]PGD2 from human CRTh2 receptor expressed in 293 cells by liquid scintillation counting in presence of 0.2 % HSA; type: cell-based, HEK293
T2 sequence (Q9Y5Y4 whole entry): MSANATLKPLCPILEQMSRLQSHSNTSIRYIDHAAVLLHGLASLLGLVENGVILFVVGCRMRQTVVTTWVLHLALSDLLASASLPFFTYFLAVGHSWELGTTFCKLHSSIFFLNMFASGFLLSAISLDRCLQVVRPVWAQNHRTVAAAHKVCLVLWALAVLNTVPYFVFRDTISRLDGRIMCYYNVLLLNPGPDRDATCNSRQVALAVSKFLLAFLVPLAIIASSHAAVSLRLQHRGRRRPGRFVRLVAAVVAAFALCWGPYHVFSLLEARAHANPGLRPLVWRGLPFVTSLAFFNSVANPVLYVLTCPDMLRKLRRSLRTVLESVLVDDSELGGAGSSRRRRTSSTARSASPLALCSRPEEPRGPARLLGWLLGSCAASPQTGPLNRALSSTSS
In short: (§2)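 Membranes from 293 cells stably expressing human DP₂ incubated with [³H]-PGD₂ and increasing compound concentrations. Membranes harvested and washed; bound [³H]-PGD₂ counted. IC₅₀ taken as concentration giving 50% inhibition of binding. Run without and with 0.2% human serum albumin. Values averaged from three experiments (five for the lead).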

Mus musculus [12] = experiment: Antiinflammatory activity against cigarette smoke-induced lung inflammation in BALB/c mouse assessed as reduction in bronchoalveolar lavage fluid neutrophils at 10 mg/kg, po for 2 days; type: functional, organism-based; parameters: dose 10 mg/kg
In short: as §1

[13] = molecular target: T3, Prostaglandin G/H synthase 2 (Homo sapiens, UniProt P35354); experiment: Inhibition of COX-2
T3 sequence (P35354 whole entry): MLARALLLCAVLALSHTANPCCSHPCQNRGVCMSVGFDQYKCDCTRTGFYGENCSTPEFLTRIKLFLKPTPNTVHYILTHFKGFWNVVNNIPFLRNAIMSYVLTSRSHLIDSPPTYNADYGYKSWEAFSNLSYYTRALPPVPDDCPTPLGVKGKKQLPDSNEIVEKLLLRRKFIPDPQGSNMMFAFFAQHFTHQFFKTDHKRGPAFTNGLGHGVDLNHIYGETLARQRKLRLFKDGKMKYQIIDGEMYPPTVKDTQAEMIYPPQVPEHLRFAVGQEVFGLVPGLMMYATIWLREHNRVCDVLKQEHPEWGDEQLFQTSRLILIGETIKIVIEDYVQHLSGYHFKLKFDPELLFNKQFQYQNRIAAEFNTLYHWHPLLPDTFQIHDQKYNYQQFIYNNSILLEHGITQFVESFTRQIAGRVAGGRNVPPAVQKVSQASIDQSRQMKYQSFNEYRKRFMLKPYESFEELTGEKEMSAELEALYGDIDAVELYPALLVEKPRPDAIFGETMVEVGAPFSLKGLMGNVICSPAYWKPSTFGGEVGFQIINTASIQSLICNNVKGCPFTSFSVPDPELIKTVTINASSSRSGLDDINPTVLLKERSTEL

Mus musculus [14] = experiment: Antiinflammatory activity against cigarette smoke-induced lung inflammation in BALB/c mouse assessed as reduction in bronchoalveolar lavage fluid lymphocytes at 10 mg/kg, po for 2 days; type: functional, organism-based; parameters: dose 10 mg/kg
In short: as §1

[15] = Cmax in dog at 2.5 mg/kg, po or 2 mg/kg, iv; details: in vivo
[16] = molecular target: T4, Peroxisome proliferator-activated receptor alpha (Homo sapiens, UniProt Q07869); experiment: Inhibition of PPAR alpha
T4 sequence (Q07869 whole entry): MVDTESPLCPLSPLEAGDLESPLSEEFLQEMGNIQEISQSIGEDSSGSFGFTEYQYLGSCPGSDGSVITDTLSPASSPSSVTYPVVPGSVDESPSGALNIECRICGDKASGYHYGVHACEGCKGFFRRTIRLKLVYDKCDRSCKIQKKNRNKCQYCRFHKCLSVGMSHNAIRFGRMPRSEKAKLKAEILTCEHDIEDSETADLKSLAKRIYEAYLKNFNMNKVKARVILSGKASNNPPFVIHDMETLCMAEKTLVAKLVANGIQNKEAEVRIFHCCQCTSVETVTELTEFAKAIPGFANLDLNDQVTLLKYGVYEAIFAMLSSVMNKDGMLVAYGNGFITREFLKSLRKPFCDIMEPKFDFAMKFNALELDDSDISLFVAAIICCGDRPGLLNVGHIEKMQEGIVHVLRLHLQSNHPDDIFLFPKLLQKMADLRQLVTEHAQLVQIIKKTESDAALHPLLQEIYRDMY

Mus musculus [17] = experiment: Antiinflammatory activity against cigarette smoke-induced lung inflammation in BALB/c mouse assessed as reduction in bronchoalveolar lavage fluid lymphocytes at 50 mg/kg, po for 2 days; type: functional, organism-based; parameters: dose 50 mg/kg
In short: as §1

[18] = molecular target: T5, Prostaglandin D2 receptor (Homo sapiens, UniProt Q13258); experiment: Displacement of [3H]PGD2 from DP1 in human platelet membrane; type: cell membranes
T5 sequence (Q13258 whole entry): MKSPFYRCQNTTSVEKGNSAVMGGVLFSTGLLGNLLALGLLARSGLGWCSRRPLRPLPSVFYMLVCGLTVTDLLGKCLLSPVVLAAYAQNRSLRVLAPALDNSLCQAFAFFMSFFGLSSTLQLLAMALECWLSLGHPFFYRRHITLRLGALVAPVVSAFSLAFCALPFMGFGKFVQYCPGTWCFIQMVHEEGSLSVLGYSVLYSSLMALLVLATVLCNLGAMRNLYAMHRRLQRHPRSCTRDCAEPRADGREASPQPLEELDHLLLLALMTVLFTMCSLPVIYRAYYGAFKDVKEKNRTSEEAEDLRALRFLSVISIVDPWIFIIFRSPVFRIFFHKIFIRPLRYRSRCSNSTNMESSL
In short: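 Human DP₁ binding using ³H-PGD₂ and human platelet membranes.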

Cytochrome P450 1A2 = molecular target: T6, Cytochrome P450 1A2 (Homo sapiens, UniProt P05177); experiment: Inhibition of human CYP1A2; type: ADME
T6 sequence (P05177 whole entry): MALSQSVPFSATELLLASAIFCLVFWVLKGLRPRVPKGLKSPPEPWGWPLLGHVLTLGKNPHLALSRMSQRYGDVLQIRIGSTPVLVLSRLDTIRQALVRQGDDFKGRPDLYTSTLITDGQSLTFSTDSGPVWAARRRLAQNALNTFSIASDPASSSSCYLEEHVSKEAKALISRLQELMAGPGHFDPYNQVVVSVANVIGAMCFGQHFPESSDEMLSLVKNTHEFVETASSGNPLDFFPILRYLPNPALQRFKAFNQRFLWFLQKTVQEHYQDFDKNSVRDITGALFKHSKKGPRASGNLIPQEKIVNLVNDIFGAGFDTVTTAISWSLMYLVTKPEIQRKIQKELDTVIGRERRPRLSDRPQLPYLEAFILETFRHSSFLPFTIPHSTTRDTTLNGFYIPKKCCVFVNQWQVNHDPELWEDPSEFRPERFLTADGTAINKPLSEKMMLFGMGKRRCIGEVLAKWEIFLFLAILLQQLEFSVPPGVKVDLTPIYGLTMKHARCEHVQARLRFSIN

[19] = molecular target: T2, Prostaglandin D2 receptor 2; experiment: Displacement of [3H]PGD2 from human CRTh2 receptor expressed in 293 cells by liquid scintillation counting; type: cell-based, HEK293
In short: as §2

Sequence of Prostacyclin receptor (P43119 whole entry): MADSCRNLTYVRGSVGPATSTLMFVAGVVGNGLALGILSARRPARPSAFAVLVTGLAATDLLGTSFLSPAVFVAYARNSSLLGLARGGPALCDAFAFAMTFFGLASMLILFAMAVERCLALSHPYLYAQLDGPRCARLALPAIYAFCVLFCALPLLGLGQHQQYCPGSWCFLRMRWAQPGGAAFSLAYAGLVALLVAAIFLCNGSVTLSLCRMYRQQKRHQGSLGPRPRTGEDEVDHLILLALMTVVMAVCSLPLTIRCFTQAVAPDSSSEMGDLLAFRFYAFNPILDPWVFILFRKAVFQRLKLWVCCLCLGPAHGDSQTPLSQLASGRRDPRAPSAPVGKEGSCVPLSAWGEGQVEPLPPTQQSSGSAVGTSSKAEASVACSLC
Sequence of Cytochrome P450 3A4 (P08684 whole entry): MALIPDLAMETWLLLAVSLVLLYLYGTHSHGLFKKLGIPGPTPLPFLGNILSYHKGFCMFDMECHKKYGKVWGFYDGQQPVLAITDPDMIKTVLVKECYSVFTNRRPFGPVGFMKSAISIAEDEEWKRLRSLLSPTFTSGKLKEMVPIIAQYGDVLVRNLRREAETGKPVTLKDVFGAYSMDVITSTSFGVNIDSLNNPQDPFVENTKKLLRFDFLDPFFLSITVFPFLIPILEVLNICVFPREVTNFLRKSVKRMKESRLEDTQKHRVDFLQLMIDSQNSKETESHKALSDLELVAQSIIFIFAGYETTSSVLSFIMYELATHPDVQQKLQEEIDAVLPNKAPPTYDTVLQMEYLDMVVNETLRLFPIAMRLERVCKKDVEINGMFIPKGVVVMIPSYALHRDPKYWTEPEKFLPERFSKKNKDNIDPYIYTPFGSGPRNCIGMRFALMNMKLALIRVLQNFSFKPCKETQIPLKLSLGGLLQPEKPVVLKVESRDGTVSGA
Sequence of Cytochrome P450 2D6 (P10635 whole entry): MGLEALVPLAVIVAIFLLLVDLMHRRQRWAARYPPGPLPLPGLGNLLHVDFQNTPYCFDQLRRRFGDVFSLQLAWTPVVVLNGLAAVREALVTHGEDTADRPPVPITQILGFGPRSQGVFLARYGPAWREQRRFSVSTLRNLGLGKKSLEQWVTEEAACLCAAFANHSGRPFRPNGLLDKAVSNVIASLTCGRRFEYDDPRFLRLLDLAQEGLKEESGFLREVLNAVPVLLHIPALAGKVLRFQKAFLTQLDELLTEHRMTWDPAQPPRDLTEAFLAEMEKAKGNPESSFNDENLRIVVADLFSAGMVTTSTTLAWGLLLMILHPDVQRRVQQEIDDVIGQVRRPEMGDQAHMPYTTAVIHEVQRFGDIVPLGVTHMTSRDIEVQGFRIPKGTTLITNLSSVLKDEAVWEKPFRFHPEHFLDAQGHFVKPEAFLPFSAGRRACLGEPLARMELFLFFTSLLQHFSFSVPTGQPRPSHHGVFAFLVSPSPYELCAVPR
Sequence of Cytochrome P450 2C9 (P11712 whole entry): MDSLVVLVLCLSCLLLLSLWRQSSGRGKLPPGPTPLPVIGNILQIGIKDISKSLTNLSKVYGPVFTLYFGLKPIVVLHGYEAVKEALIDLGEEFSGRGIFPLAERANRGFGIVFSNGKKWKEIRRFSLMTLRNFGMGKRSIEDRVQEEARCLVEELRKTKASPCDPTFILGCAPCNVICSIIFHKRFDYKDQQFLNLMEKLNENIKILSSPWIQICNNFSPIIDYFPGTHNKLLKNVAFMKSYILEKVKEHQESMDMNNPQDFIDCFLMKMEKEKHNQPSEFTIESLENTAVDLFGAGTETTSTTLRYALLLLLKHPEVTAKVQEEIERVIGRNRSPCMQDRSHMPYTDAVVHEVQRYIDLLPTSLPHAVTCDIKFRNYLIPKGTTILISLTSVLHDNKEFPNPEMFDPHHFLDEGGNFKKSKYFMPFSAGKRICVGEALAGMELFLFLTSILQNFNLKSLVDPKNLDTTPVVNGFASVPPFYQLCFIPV
Sequence of Peroxisome proliferator-activated receptor delta (Q03181 whole entry, looked up): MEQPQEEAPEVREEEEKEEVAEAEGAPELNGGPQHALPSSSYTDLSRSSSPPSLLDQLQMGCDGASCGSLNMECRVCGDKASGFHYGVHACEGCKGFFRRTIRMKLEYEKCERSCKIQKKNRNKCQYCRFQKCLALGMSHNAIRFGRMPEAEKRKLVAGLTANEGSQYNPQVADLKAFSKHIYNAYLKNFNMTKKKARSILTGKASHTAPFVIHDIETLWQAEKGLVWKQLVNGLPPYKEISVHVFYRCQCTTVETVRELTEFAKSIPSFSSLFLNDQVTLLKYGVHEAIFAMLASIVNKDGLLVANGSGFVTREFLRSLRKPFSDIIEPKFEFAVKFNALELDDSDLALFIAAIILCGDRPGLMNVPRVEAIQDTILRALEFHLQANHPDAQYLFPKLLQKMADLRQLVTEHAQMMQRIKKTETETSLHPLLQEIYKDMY
Sequence of Peroxisome proliferator-activated receptor gamma (P37231 whole entry, looked up): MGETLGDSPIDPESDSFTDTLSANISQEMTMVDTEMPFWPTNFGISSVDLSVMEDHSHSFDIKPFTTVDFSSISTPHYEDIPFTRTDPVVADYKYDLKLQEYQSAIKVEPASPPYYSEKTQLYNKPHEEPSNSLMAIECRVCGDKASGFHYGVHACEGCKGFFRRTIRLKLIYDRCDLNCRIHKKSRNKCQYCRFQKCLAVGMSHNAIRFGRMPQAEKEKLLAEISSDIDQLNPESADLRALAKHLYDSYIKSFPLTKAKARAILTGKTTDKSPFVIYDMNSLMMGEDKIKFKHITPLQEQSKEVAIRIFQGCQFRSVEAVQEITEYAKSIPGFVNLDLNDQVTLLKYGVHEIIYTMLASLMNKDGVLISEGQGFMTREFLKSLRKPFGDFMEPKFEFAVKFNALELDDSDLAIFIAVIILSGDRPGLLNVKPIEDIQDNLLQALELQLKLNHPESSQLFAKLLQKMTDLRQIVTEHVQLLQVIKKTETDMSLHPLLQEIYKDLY
Sequence of hERG (KCNH2) (Q12809 whole entry): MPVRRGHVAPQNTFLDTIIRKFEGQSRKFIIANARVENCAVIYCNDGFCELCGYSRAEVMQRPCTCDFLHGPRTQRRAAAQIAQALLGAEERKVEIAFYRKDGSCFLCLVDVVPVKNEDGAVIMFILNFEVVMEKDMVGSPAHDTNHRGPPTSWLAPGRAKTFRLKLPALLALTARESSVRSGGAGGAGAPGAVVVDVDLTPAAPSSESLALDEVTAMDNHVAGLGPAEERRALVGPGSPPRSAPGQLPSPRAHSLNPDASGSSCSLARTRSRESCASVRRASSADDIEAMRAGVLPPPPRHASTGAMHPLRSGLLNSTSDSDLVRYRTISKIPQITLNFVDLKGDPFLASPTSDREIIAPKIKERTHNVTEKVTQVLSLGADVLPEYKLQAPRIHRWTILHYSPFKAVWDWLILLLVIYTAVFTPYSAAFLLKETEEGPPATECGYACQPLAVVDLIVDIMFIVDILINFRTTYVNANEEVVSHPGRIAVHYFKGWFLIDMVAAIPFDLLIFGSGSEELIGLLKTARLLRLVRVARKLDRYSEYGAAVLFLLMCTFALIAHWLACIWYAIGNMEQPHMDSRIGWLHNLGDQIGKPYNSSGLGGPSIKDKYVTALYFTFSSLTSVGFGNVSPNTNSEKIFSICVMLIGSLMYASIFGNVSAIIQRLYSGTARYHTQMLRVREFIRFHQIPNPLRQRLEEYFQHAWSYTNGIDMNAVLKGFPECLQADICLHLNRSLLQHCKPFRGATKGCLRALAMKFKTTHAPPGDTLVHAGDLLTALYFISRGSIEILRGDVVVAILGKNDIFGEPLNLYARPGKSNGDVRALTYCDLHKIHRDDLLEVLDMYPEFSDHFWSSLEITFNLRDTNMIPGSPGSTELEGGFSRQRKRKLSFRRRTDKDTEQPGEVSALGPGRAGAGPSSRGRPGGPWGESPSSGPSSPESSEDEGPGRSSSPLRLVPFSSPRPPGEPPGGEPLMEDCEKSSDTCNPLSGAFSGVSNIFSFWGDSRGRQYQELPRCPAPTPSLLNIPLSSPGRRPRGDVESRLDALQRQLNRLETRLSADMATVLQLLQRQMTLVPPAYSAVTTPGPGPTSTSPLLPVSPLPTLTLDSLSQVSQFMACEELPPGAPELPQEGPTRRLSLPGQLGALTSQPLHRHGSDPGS
Sequence of Cytochrome P450 2C19 (P33261 whole entry): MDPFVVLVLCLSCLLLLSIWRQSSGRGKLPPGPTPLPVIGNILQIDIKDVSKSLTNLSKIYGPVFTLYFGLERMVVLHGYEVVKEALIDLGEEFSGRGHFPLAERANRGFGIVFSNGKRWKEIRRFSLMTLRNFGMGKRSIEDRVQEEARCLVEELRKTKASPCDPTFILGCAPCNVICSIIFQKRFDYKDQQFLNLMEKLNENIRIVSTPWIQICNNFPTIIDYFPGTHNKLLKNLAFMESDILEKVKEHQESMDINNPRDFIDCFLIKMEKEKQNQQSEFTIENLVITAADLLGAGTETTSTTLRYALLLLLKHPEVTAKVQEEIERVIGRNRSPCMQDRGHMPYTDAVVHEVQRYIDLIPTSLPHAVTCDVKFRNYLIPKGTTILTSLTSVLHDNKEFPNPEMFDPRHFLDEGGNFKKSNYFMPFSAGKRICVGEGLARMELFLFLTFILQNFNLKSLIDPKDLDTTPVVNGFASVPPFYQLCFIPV

CCOc1ccc(-c2ccc(-c3cc(CC(=O)[O-])ccc3OC)c(CN(CC)C(=O)C3CC3)c2)cn1.[Na+]
half-life [1]: 6 h
IC50 [2]: > 100000 nM
IC50 [3]: > 250000 nM
Activity (Mus musculus [4]): Active
Activity (Mus musculus [5]): Active
IC50 (Cytochrome P450 2D6): > 50000 nM
Activity (Mus musculus [6]): Active
IC50 (Cytochrome P450 3A4): > 50000 nM
IC50 (Cytochrome P450 2C9): > 50000 nM
Activity (Mus musculus [7]): inactive
inhibition at 10 µM (hERG (KCNH2)): 11%
IC50 (Thromboxane A2 receptor): > 100000 nM
IC50 (Prostacyclin receptor): > 100000 nM
IC50 (Cytochrome P450 2C19): > 50000 nM
clearance [8]: 0.5 mL/min/kg
IC50 [9]: > 250000 nM
AUC (Canis familiaris): 87 µg/mL
Activity (Mus musculus [10]): Active
IC50 [11]: 31 nM
Activity (Mus musculus [12]): Active
IC50 [13]: > 100000 nM
Activity (Mus musculus [14]): inactive
Cmax [15]: 30 µM
IC50 [16]: > 250000 nM
Activity (Mus musculus [17]): Active
IC50 [18]: 26700 nM
IC50 (Cytochrome P450 1A2): > 50000 nM
IC50 [19]: 6 nM

CCN(Cc1cc(-c2cnn(C)c2)ccc1-c1cc(CC(=O)O)ccc1OC)C(=O)C1CC1
IC50 [11]: 37 nM
IC50 [19]: 27 nM

CCN(Cc1cc(-c2ccc(F)cn2)ccc1-c1cc(CC(=O)O)ccc1OC)C(=O)C1CC1
IC50 [11]: 60 nM
IC50 [19]: 9 nM

CCN(Cc1cc(F)ccc1-c1cc(CC(=O)O)ccc1OC)C(=O)OCc1ccccc1
IC50 [11]: 9 nM
IC50 [19]: 1 nM

CCN(Cc1cc(C(=O)O)ccc1-c1cc(CC(=O)O)ccc1OC)C(=O)OCc1ccccc1
IC50 [11]: 254 nM
IC50 [19]: 8 nM

CCN(Cc1cc(-c2ncc(OC)cn2)ccc1-c1cc(CC(=O)O)ccc1OC)C(=O)C1CC1
IC50 [11]: 107 nM
IC50 [19]: 27 nM

CCN(Cc1cc(NS(=O)(=O)c2ccc(Cl)cc2)ccc1-c1cc(CC(=O)O)ccc1OC)C(=O)OCc1ccccc1
IC50 [11]: 90 nM
IC50 [19]: 3 nM

CCN(Cc1cc(NC(C)=O)ccc1-c1cc(CC(=O)O)ccc1OC)C(=O)OCc1ccccc1
IC50 [11]: 60 nM
IC50 [19]: 7 nM

CCN(Cc1cc(C(C)(C)O)ccc1-c1cc(CC(=O)O)ccc1OC)C(=O)OCc1ccccc1
IC50 [11]: 24 nM
IC50 [19]: 12 nM

CCN(Cc1cc(-c2cnc3ccccc3c2)ccc1-c1cc(CC(=O)O)ccc1OC)C(=O)C1CC1
IC50 [11]: 52 nM
IC50 [19]: 7 nM

CCN(Cc1cc(S(C)(=O)=O)ccc1-c1cc(CC(=O)O)ccc1OC)C(=O)OCc1ccccc1
IC50 [11]: 7 nM
IC50 [19]: 5 nM
